Shown are actives, neighbours in structure and some others; about 2.2% of the full set was active somewhere.
PfM18AAP inh-1 – blocks P. falciparum M18 aspartyl aminopeptidase; inhibition, % at 7.35 µM; recombinant PfM18AAP, H-Glu-NHMec fluorogenic cleavage; AID 1822; 290,000 compounds, 1.2% hits;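 active means inhibition above the campaign mean inhibition over all tested compounds plus 3 SD, cut at about 28% in these data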
PfGluPho inh – PfG6PD (Plasmodium falciparum) enzyme inhibition; inhibition, % at 20 µM; 350,000 compounds, 0.78% hits; PfGluPho enzyme, NADPH resazurin-diaphorase fluorescence;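 active means inhibition reaching at least a set limit at 20 µM in the primary screen, cut at about 59% in these data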
HKDC1 inhibitor – HKDC1 (human) hexokinase inhibition. inhibition, % at 20 µM. AID 493160. recombinant HKDC1, G6PDH/diaphorase resazurin coupled fluorescence. 340,000 compounds, 0.16% hits. Q2TB90;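 active means inhibition above about 35% when tested at 20 µM, limit read from the data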
Target sequence (Q2TB90 whole entry, looked up): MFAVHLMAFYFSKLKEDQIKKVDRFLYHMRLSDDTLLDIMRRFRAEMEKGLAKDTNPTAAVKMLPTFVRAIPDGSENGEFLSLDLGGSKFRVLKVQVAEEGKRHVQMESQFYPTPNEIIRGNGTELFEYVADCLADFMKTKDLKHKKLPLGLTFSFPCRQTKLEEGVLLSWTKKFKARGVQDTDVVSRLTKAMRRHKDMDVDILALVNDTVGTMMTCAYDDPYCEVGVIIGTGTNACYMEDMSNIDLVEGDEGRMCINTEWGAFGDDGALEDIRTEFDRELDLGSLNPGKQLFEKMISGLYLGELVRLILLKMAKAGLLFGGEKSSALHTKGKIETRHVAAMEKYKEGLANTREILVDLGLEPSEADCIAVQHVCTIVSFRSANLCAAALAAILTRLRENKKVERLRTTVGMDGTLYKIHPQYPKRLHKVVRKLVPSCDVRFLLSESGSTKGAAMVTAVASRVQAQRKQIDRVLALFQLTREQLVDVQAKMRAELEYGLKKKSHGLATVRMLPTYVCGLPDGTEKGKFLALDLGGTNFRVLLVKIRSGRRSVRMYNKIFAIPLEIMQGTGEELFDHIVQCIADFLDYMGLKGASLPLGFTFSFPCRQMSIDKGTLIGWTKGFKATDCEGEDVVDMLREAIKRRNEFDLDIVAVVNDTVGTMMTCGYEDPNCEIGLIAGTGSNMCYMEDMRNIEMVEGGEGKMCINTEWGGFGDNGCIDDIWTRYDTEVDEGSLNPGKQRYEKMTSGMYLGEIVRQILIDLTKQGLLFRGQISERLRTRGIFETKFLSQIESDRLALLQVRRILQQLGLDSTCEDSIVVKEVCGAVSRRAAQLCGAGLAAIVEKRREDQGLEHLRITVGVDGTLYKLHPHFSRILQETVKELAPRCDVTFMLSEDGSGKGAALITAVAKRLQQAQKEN
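Material: recombinant HKDC1 hexokinase; Amount: HKDC1 at 5 µg/mL; Medium: Tris pH 8.0 buffer with MgCl2, Tween-20, BSA, BME; Schedule: 90 min reaction incubation at room temperature, dark; Technique: coupled resazurin fluorescence, excitation 525 nm, emission 613 nm.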
Neddyl block – cullin neddylation inhibition | P61081+Q13564 | TR-FRET cullin neddylation, biochemical | inhibition, % at 25 µM | 360,000 compounds, 0.58% hits | AID 651699; in the data active means inhibition above about 36%
PfM18AAP inh-2 – confirmation of Plasmodium falciparum M18 aspartyl aminopeptidase inhibitors | shares compounds with PfM18AAP inh-1 | recombinant PfM18AAP, H-Glu-NHMec fluorogenic cleavage | inhibition, % at 7.35 µM | 2,400 compounds, 28% hits | AID 2170;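 active means mean inhibition over replicate wells above the hit cutoff set for the earlier primary screen, cut at about 29% in these data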
CTSL1 counter – counter-screen for PFM18AAP inhibitors: confirmation of human cathepsin L inhibitors. shares compounds with PfM18AAP inh-1. 2,400 tested, under 10 active. inhibition, % at 5.96 µM. purified cathepsin L1, Z-Leu-Arg-MCA fluorescence;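 active means average inhibition across replicates above the hit cutoff set in the earlier primary screen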
Large screens that a line does not name were inactive (follow-up assays come after a bar, where shown).

COc1cc([N+](=O)[O-])ccc1NC(=O)NNC(=O)c1sccc1C	PfM18AAP inh-1 52.7 | PfM18AAP inh-2 44.6 | CTSL1 counter inactive
O=C(Nc1cccc(S(=O)(=O)N2CCCCC2)c1)C1CCCN1S(=O)(=O)c1ccccc1F (stereo unspecified)	none (no result: PfM18AAP inh-1)
O=C(O)c1nn(CC(=O)N2CCN(c3ncc(C(F)(F)F)cc3Cl)CC2)c(=O)c2ccccc12	none
Cc1onc(-c2c(Cl)cccc2Cl)c1C(=O)Nn1cnnc1	PfM18AAP inh-1 45 | PfM18AAP inh-2 37 | CTSL1 counter inactive
CCNC(=S)NNc1nc(N2CCCCC2)nc(N2CCOCC2)n1	PfM18AAP inh-1 44.0 | PfM18AAP inh-2 inactive | CTSL1 counter inactive
Brc1ccc2nc(CSc3ncn[nH]3)cn2c1	PfM18AAP inh-1 66 | PfM18AAP inh-2 30 | CTSL1 counter inactive
O=C(C1=C[C@H](c2ccc3c(c2)OCO3)C[C@H](OCc2ccc(CO)cc2)O1)N1CCCCCCC1	PfM18AAP inh-1 32.7 | PfM18AAP inh-2 inactive | CTSL1 counter inactive
Cc1cc(C)nc(SCc2cn3cc(Cl)ccc3n2)n1	none
Cc1nnc(SCC(=O)NNC(=O)CC#N)[nH]c1=O	PfM18AAP inh-1 42.7 | PfM18AAP inh-2 inactive | CTSL1 counter inactive
COc1ccc2cc(/C=N/NC(=O)c3ccc(CN(c4ccc(C)c(C)c4)S(C)(=O)=O)cc3)c(Cl)nc2c1	none
COc1ccc(C(=O)Nn2cnnc2)cc1OC	PfM18AAP inh-1 43 | PfM18AAP inh-2 inactive | CTSL1 counter inactive
COc1cc(/C=C/c2cc(C(=O)O)c3ccccc3n2)cc(OC)c1O	PfM18AAP inh-1 50.6 | PfM18AAP inh-2 inactive | CTSL1 counter inactive
Cc1nnc(N/N=C/c2cccc(OCc3ccc(Cl)c(Cl)c3)c2)n1N	PfM18AAP inh-1 49.1 | PfM18AAP inh-2 inactive | CTSL1 counter inactive
CCN1CCN(c2nc3c(c(=O)[nH]c(=O)n3C)n2Cc2ccccc2)CC1	none
O=C(/C=C/c1ccco1)N1CCN(S(=O)(=O)/C=C/c2ccccc2)CC1	none
CC1(C)CC(NC(=O)c2ccc(F)cc2)CC(C)(C)N1	none (no result: PfM18AAP inh-1, HKDC1 inhibitor)
S=C(N/N=C/c1ccccc1)N1CCOCC1	PfM18AAP inh-1 34 | PfM18AAP inh-2 inactive | CTSL1 counter 35
O=C(CSc1nc2ccccc2s1)Nn1cnnc1	PfM18AAP inh-1 69.2 | PfM18AAP inh-2 57.0 | CTSL1 counter inactive
O=C1[C@@H]2Cc3c([nH]c4ccccc34)C(c3ccccc3)N2C(=O)CN1C1CCN(Cc2ccccc2)CC1 (stereo partly specified)	PfM18AAP inh-1 41 | PfM18AAP inh-2 inactive | CTSL1 counter inactive
O=C(NNC(=O)c1cc(O)c(O)c(O)c1)NC1CCCCC1	PfM18AAP inh-1 46 | PfM18AAP inh-2 inactive | CTSL1 counter inactive
O=C(COc1cccc([N+](=O)[O-])c1)NN1C(=O)c2ccccc2C1=O	none
COc1cccc(CN2CC(C(=O)NC3CCC(O)CC3)CCC2=O)c1 (stereo unspecified)	none
Cc1c(C(=O)Nn2cnnc2)oc2ccccc12	PfM18AAP inh-1 81 | PfM18AAP inh-2 76 | CTSL1 counter inactive
C=CCn1c(-c2sccc2C)n[nH]c1=S	PfM18AAP inh-1 32 | PfM18AAP inh-2 inactive | CTSL1 counter inactive
CC1(c2ccccc2)NC(=O)N(CC(=O)Nc2nc(-c3ccccn3)cs2)C1=O (stereo unspecified)	none (no result: PfM18AAP inh-1)
COc1ccc(-c2ccc3c(N)c(C(=O)c4ccc(OC)c(OC)c4)sc3n2)cc1	none
CC1(C(=O)CSc2ncn[nH]2)CCC(=O)O1 (stereo unspecified)	PfM18AAP inh-1 58 (no result: PfGluPho inh, HKDC1 inhibitor, Neddyl block) | PfM18AAP inh-2 70 | CTSL1 counter inactive
CCCCCn1cnc2c(=S)nc(N)[nH]c21	PfM18AAP inh-1 41.1 | PfM18AAP inh-2 inactive | CTSL1 counter inactive
O=C(Cc1ccccc1)N/N=C/c1ccc(OC(=O)/C=C\c2ccco2)cc1	none
Cc1cc(C)nc(SCC(=O)c2cc3ccccc3oc2=O)n1	PfM18AAP inh-1 40 | PfM18AAP inh-2 inactive | CTSL1 counter inactive
NC(=O)CS(=O)(=O)c1ccc(Cl)cc1	PfM18AAP inh-1 40 | PfM18AAP inh-2 inactive | CTSL1 counter inactive
Cc1cc(N/N=C/c2ccc(O)cc2O)nc(-n2nc(C)cc2C)n1	PfM18AAP inh-1 50.8 | PfM18AAP inh-2 33.3 | CTSL1 counter inactive
Cc1cc(C)c(NC(=O)CN2C(=O)CC(C)S(=O)(=O)c3ccccc32)c(C)c1 (stereo unspecified)	none
O=C(COC(=O)c1nc(Cl)ccc1Cl)NCc1cccs1	none (no result: PfM18AAP inh-1)
CCc1c(O)c(-c2ccccc2)c(=O)n(-c2ccccn2)c1-c1ccccc1	PfM18AAP inh-1 39.2 | PfM18AAP inh-2 inactive | CTSL1 counter inactive
CC(=O)Oc1ccc(N(C(C)=O)S(=O)(=O)c2ccc(C)cc2C)c2ccccc12	none
C/C(=N\Nc1ccc2nncn2n1)c1ccc(Br)s1	PfM18AAP inh-1 50.3 | PfM18AAP inh-2 inactive | CTSL1 counter inactive
CCN(CCCNC(=O)c1ccc(N2CCCC2=O)cc1)c1cccc(C)c1	PfM18AAP inh-1 41.0 | PfM18AAP inh-2 inactive | CTSL1 counter inactive
C=CCn1c(-c2ccc(OC)c(OC)c2)n[nH]c1=S	PfM18AAP inh-1 36 | PfM18AAP inh-2 inactive | CTSL1 counter inactive
CCOc1ccc(NS(=O)(=O)c2ccc(C(=O)N(C)Cc3cccc(OC)c3OC)cc2)cc1	none
Cc1ccc(C(=O)Nc2ccccc2)cc1S(=O)(=O)N1CCN(C)CC1	none
C/C(CC(=O)Nc1ccc2ccccc2c1)=N\NC(=O)c1ccc(O)c(O)c1	PfM18AAP inh-1 68.5 | PfM18AAP inh-2 50.4 | CTSL1 counter inactive
Cc1ccccc1N1CCN(C(=S)c2ccc(-c3cccc([N+](=O)[O-])c3)o2)CC1	none
NS(=O)(=O)c1ccc(NC(=S)NC2CCCC2)cc1	PfM18AAP inh-1 45.9 | PfM18AAP inh-2 inactive | CTSL1 counter inactive
O=C(O)Cn1cnc2c(=S)nc[nH]c21	PfM18AAP inh-1 57 | PfM18AAP inh-2 inactive | CTSL1 counter inactive
Cc1ccc(S(=O)(=O)N2CCN(C(=O)COC(=O)C3CCC3)CC2)cc1	none (no result: PfM18AAP inh-1)
CCOC(=O)N1CCN(C(=O)c2ccc3oc(CCc4ccccc4)nc3c2)CC1	none (no result: PfM18AAP inh-1, HKDC1 inhibitor)
Clc1ccc2nc(CSc3ncn[nH]3)cn2c1	PfM18AAP inh-1 43 | PfM18AAP inh-2 inactive | CTSL1 counter inactive
CC(=O)N(C)c1ccc(NC(=O)Cc2cccs2)cc1	none
CN(C)c1ccc(/C=N/NC(=S)NCc2ccco2)cc1	none (not shown: Neddyl block)
Clc1ccc(CSc2ncn[nH]2)cc1	none
Cc1ccc2oc(=O)c(/C=C(\O)c3cccs3)nc2c1	PfM18AAP inh-1 37.4 | PfM18AAP inh-2 29.1 | CTSL1 counter inactive
CC(=O)C1=C(c2ccccc2)NC(=O)NC1c1ccc(O)c(O)c1 (stereo unspecified)	PfM18AAP inh-1 77 | PfM18AAP inh-2 71 | CTSL1 counter inactive
CC(=O)N1Cc2ccccc2CC1C(=O)NCc1ccccc1F (stereo unspecified)	none
O=C1c2ccccc2C(=O)N1CCSc1ncn[nH]1	none
O=C1C2CC=C(Cl)CC2C(=O)N1c1ncn[nH]1 (stereo unspecified)	PfM18AAP inh-1 52.9 | PfM18AAP inh-2 inactive | CTSL1 counter inactive
CSc1ncnc2c1ncn2CCCN1CCN(c2ncccn2)CC1	none (no result: PfM18AAP inh-1, HKDC1 inhibitor)
Cc1onc(-c2ccccc2Cl)c1C(=O)Nc1cccc(S(=O)(=O)NC2=NCCC2)c1	none (no result: PfM18AAP inh-1)
C(=N\Nc1ccc2nncn2n1)/c1ccccn1	PfM18AAP inh-1 41.0 | PfM18AAP inh-2 inactive | CTSL1 counter inactive

Source: PubChem BioAssay (several laboratories)
